Source: PubChem BioAssay
An excerpt weighted towards active compounds, which were near 3.7% of everything screened.
KCNQ1 inh: human KCNQ1 channel inhibition; P51787; CHO-K1 KCNQ1, FluxOR thallium flux fluorescence; active compounds read high; B-score at 10 µM; 310,000 compounds, 1.3% hits;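 active means compounds whose thallium flux B-score, printed positive for inhibition, exceeds three library SD while starting fluorescence stays within three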;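 further: channel opened by potassium depolarization with thallium stimulus after 20 min compound exposure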
Kir21 block: blocks the mouse Kir2.1 inward-rectifier potassium channel. P35561. HEK293-Kir2.1, FluxOR thallium flux fluorescence; active compounds read low. B-score at 10 µM. 310,000 compounds, 0.85% hits. AID 1672;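 active means fluorescence ratio B-score at or below minus 3 SD of library scores, with starting-brightness B-score within 2 SD, cut at about -4.2 in these data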;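 further: channel flux triggered by added potassium and thallium sulfate stimulus; B-score of peak minus minimum fluorescence over baseline after thallium stimulus; more negative B-score means stronger Kir2.1 block with less thallium influx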
KCNK9 inh: human KCNK9 channel inhibition. Q9NPC2. HEK293 KCNK9, FluxOR thallium flux fluorescence; active compounds read low. B-score at 10 µM. 310,000 compounds, 1.2% hits. AID 488922;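 active means ratio B-score over 3 SD below the library mean, with starting fluorescence within 5 SD of its mean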;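 further: negative B-score means less thallium flux so channel inhibition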
Target sequence (Q9NPC2 whole entry, looked up): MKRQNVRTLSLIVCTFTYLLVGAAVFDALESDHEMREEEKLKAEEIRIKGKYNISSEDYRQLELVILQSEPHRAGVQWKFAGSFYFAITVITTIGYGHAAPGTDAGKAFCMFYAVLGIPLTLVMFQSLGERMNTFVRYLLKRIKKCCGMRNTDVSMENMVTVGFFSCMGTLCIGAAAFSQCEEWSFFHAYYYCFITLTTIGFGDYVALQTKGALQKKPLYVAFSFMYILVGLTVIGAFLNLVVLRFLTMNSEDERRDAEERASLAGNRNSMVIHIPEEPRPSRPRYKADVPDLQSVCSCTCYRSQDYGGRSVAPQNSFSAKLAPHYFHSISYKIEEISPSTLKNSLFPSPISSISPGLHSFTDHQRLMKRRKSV
KCNQ1 pot: human KCNQ1 channel potentiation or activation. CHO-K1 KCNQ1, thallium flux FluxOR fluorescence; active compounds read high. B-score at 10 µM. 310,000 compounds, 0.35% hits. AID 2648;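 active means fluorescence ratio B-score, a plate-corrected score, at least three library SD, with initial intensity B-score within 5 SD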
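assay system = KCNQ1-transfected CHO-K1 cells | medium = assay buffer with matched DMSO | probe or stimulus = depolarizing K+/Tl+ stimulus, K2SO4 and Tl2SO4 each 12.5 mM in 5x stock | dosing = single dose | incubation = dye 90 min, compound 20 min, room temperature | detection = kinetic FluxOR fluorescence, 10 s baseline plus 110 s post-stimulus | evaluation = ratio B score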
KCNK3 block: human KCNK3 channel inhibition, primary screen. CHO-KCNK3 thallium flux, FluxOR fluorescence; active compounds read low. B-score at 10 µM. 340,000 compounds, 0.84% hits. AID 602410;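 active means B-score under library mean minus 4 SD, starting fluorescence ratio at most library mean plus 5 SD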;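 further: more negative B-score means stronger inhibition of thallium flux through KCNK3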
hERG protect: shields human hERG channel from block by proarrhythmic agents. CHO-hERG, FluxOR thallium flux, dofetilide IC70 present. activation (rescue from dofetilide block), less the hit threshold, % at 10 µM. 310,000 compounds, 0.51% hits. AID 1511;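 active means activation above the mean of controls blocked by dofetilide plus 5 SD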;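 further: thallium influx through hERG after potassium depolarization seen as dye fluorescence rise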
Starred values were filed as active, the others as inactive; i = inactive; x = no result shown.

SMILES | KCNQ1 inh | Kir21 block | KCNK9 inh | KCNQ1 pot | KCNK3 block | hERG protect
CCn1c(SCC(=O)Nc2ccc(N3CCOCC3)cc2)nnc1C1CC1 | x | x | x | x | i | x
Cn1nc(C(=O)OCC(=O)Nc2cc(Cl)ccc2C#N)c2ccccc2c1=O | x | x | x | x | i | x
COc1ccccc1C(=O)ON=C1c2ccccc2-c2ccccc21 | i | 1.79 | -8.09* | i | i | -19.1
CCc1nnc(NC(=O)c2cccc(S(=O)(=O)N3CCN(c4ccccc4)CC3)c2)s1 | i | 1.15 | i | i | i | 5.5*
CC(=O)NC1CC2CCCC(C1)N2C(=O)Nc1ccccc1C (stereo unspecified) | x | x | x | x | i | x
Cc1noc(C)c1CSCC(=O)Nc1cc(C(F)(F)F)ccc1N1CCCCC1 | i | -1.12 | i | i | i | -10.3
C[C@H](CO)N1C[C@H](C)[C@@H](CN(C)S(=O)(=O)c2ccccc2)Oc2c(NC(=O)Nc3ccc4c(c3)OCO4)cccc2C1=O | x | x | x | x | i | x
Cc1ccc([N+](=O)[O-])cc1NC(=O)CSc1nnc(C)n1CC1CCCO1 (stereo unspecified) | i | 0.34 | i | i | i | -5.8
CN(NS(=O)(=O)c1ccccc1)c1nc2ccccc2nc1C(F)(F)F | i | -3.42 | i | i | i | -8.4
COCCNC(=O)c1cc(-c2ccccc2)nn1CC1CC(c2cccc([N+](=O)[O-])c2)=NO1 (stereo unspecified) | i | 0.96 | i | i | i | -7.8
COc1ccc(C)c2sc(N(CCCN(C)C)C(=O)CS(=O)(=O)c3ccc(F)cc3)nc12 | i | -1 | i | i | i | -19.9
C[C@@H]1COC(=O)[C@H](CC(=O)OC(C)(C)C)C/C=C\C[C@@H](CC(=O)NCCO)C(=O)N1 | x | x | x | x | i | x
CO/N=C(/CS(=O)c1ccc(Br)cc1)c1ccc(OC)cc1 (stereo unspecified) | i | -8.95* | i | i | i | -11.5
COC(=O)c1sccc1NC(=O)c1cc(-c2ccc(C)cc2C)nc2ccccc12 | 8* | 1.47 | i | i | i | -17.9
O=C(NC(=S)N1CCN(Cc2ccc3c(c2)OCO3)CC1)c1ccc(Cl)cc1 | i | 0.86 | i | 11* | i | 23.9*
CCc1ccc2c(c1)c(N=NC1=NC(=O)CS1)c(O)n2C | i | 0.94 | i | 13* | i | 0.8
CCOc1cc(CNCCO)cc(Br)c1OCc1cccs1 | i | -12.6* | i | i | i | -8.7
COC(=O)CCNC(=O)Cn1cnc2sc3c(c2c1=O)CCCC3 | i | -0.04 | i | i | i | -7.0
COc1ccc(CCN2CCC(Nc3nc4ccccc4n3Cc3ccc(F)cc3)CC2)cc1 | i | -6.78* | i | i | i | x
O=C(COC(=O)C1CC2CCCC(C1)C2=O)NC1CCCCC1 (stereo unspecified) | x | x | x | x | i | x
Clc1ccc(-c2nc3ccccc3nc2-c2ccccc2)cc1 | i | 1 | i | i | i | -3.4
Cc1nc(N)nc(N)c1-c1ccc(Cl)c(Cl)c1 | x | x | x | x | i | x
CC(C)(C)C1CCC(=O)N(CCOc2ccccc2)CC1 (stereo unspecified) | i | -5.63* | i | i | i | -12.9
S=c1[nH]nc(-c2ccc(Cl)cc2Cl)n1-c1ccc(Cl)cc1 | i | -0.92 | i | i | i | -9.4
COC(c1ccccc1)c1c(-c2ccccc2)nn(C)c1Cl (stereo unspecified) | i | -4.84* | i | i | i | -12.9
SMILES | KCNQ1 inh | Kir21 block | KCNK9 inh | KCNQ1 pot | KCNK3 block | hERG protect
COc1ccc(CCNC(=O)c2cc3ccccc3oc2=O)cc1 | i | 0.86 | i | i | i | 7.8*
CC[n+]1c(/C=C/c2ccc(OC)c(OC)c2)ccc2ccccc21 | i | 0 | i | i | i | -7.2
Cc1ccc2nc(N(CCCN(C)C)C(=O)c3cc(-c4cccs4)nc4ccccc34)sc2c1 | 8* | -1.16 | i | i | i | -30.8
Fc1cccc(/C=N/Nc2ccccn2)c1 | i | -1.49 | i | i | i | -10.6
O=C(CCN1C(=O)C2CC=CCC2C1=O)Nc1nccs1 (stereo unspecified) | i | 0 | i | i | i | -3.6
CN(C)CCCN(C(=O)CCOc1ccccc1)c1nc2c(F)cccc2s1 | i | -0.23 | i | 18* | i | -14.5
COc1ccc(C(=O)OCC(=O)N2CCN(C(=O)c3ccco3)CC2)cc1OC | x | x | x | x | i | x
O=C(NC(=S)Nc1ccc(Br)c(Cl)c1)C1CC1 | i | 0.51 | i | i | i | -8.7
COc1ccc(OC)c(C2C(C(C)=O)=C(C)Nc3ncnn32)c1 (stereo unspecified) | i | 1.4 | i | i | i | -6.2
Cc1ccc(/C=C/c2ccc(N(C)C)cc2)[n+](C)c1 | 9* | -5.46 | i | i | i | -29.1
COCC(=O)N(Cc1ccccc1)c1ccccn1 | i | -0.87 | i | i | i | -0.5
CC(C)(Oc1ccc(Cl)cc1)C(=O)OCc1nc2ccsc2c(=O)[nH]1 | i | 0 | i | i | i | -12.9
COCCCNC(=O)c1ccc(OC)c(OC2CCN(C(C)C)CC2)c1 | i | -0.39 | i | i | i | -1.6
Cc1nnc(SCC(=O)Nc2ccc(Cl)cn2)s1 | i | -0.01 | i | i | i | -4.9
COc1ccc(S(=O)(=O)N(Cc2ccccc2)c2ccccc2C(=O)Nc2ccccc2C(=O)NCc2ccco2)cc1 | i | -0.47 | -6.95* | i | i | -4.0
CCOc1ccccc1NC(=O)c1ccc(NC(=O)c2ccco2)cc1 | i | 0 | -6.59* | i | i | -8.3
O=C(Nc1nnc(-c2ccc3c(c2)CCCC3)o1)c1ccccc1Cl | i | 0.37 | i | 12* | i | -3.2
O=C(NCc1ccc(Cl)cc1)C1CC(O)CN1S(=O)(=O)c1ccc(Cl)cc1 (stereo unspecified) | i | -0.87 | i | i | i | -2.5
COc1cccc(NC(=S)NCCC(c2ccccc2)c2ccccc2)c1 | 10* | -0.59 | i | i | i | -9.6
C1=CC2=NC34CCCCC3CC3=C(CCCC3)N4C2=CC1=NC1CCCCC1 (stereo unspecified) | 7* | 0.06 | i | i | i | -17.2
CC(=O)N1Cc2ccccc2C(C)CC12CCCC2 (stereo unspecified) | i | -5.1* | i | i | i | -8.0
COc1ccc(CNC(=O)CCN2C(=S)NC(C)(C)CC2C)cc1 (stereo unspecified) | i | -0.08 | i | i | i | -3.6
Cc1ccc(OCCN2C(=O)c3ccccc3C2=O)c([N+](=O)[O-])c1 | i | -2.31 | i | 9* | i | -9.2
CC(C)c1ccccc1NC(=O)CNCCOc1ccccc1F | 6* | -11.2 | i | i | i | -5.6
COc1ccc(CCC(C)NCc2cc(OC)cc(OC)c2)cc1 (stereo unspecified) | i | -3.93 | i | i | i | -2.2
Cc1ccc(NC(=O)CSc2nn(-c3ccc(Cl)cc3)c(=S)s2)cc1S(=O)(=O)N(C)C | 6* | -2.95 | i | i | i | -10.7
